Measured values taken from ChEMBL document CHEMBL4732146, “Nitric oxide-donating and reactive oxygen species-responsive prochelators based on 8-hydroxyquinoline as anticancer agents” (Eur J Med Chem, 2021).
Calls of active or inactive are those of the source. The calls are words filed in the database; no cut-off is given here.

Assays:
[1] = Metal chelating activity assessed as compound-Cu2+ complex formation measured after 40 mins by calcein dye based fluorescence assay; details: dose 10-50 µM
Method in brief: (§1)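 Calcein (10 µM) in 50 mM HEPES was quenched by 10 µM CuCl₂ (or FeCl₃ for the Fe³⁺ arm). Chelator was added from DMSO stock to a final 10 or 50 µM and incubated 40 min at room temperature. Recovery rate was calculated from fluorescence (λex 485 / λem 520 nm); n = 3.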

[2] = Metal chelating activity assessed as compound-Fe3+ complex formation measured after 40 mins by calcein dye based fluorescence assay; details: dose 10-50 µM; method in brief: as §1
PANC-1 [3] = assay: Cytotoxicity against human PANC-1 cells assessed as reduction in cell viability at 20 uM measured after 48 hrs by MTT assay relative to control; format: functional
Method in brief: (§2)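 MTT assay with 48 h compound exposure at 10 or 20 µM. Cells seeded 6 × 10⁴ per well and grown 24 h beforehand. MTT 4 h, DMSO solubilisation, A490 read. Percent cell death given as mean ± SD, n = 3.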

A549 [4] = assay: Cytotoxicity against human A549 cells assessed as reduction in cell viability measured after 48 hrs by MTT assay; format: functional, cell-based; details: A549, 48 h
HeLa [5] = assay: Cytotoxicity against human HeLa cells assessed as reduction in cell viability measured after 48 hrs by MTT assay; format: functional, cell-based
HepG2 [6] = assay: Cytotoxicity against human HepG2 cells assessed as reduction in cell viability measured after 48 hrs by MTT assay; format: functional, cell-based; details: HepG2, 48 h
Method in brief: (§3)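 Cells seeded 6 × 10⁴ per well, cultured 24 h at 37 °C under 5% CO₂, then exposed to compound for 48 h, with or without 50 µM CuCl₂ or FeCl₃ co-incubation. MTT added for 4 h at 37 °C, formazan dissolved in DMSO, A490 read. IC50 reported as mean (SD), n = 3.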

MCF7 [7] = assay: Cytotoxicity against human MCF7 cells assessed as reduction in cell viability measured after 48 hrs by MTT assay; format: functional, cell-based; details: MCF7, 48 h; method in brief: as §3
PANC-1 [8] = assay: Cytotoxicity against human PANC-1 cells assessed as reduction in cell viability measured after 48 hrs by MTT assay; format: functional, cell-based; details: PANC-1, 48 h; method in brief: as §3
HCT-116 [9] = assay: Cytotoxicity against human HCT-116 cells assessed as reduction in cell viability measured after 48 hrs by MTT assay; format: functional, cell-based; details: HCT-116, 48 h; method in brief: as §3
PC-3 [10] = assay: Cytotoxicity against human PC-3 cells assessed as reduction in cell viability measured after 48 hrs by MTT assay; format: functional, cell-based; details: PC-3, 48 h; method in brief: as §3
SW1990 [11] = assay: Cytotoxicity against human SW1990 cells assessed as reduction in cell viability measured after 48 hrs by MTT assay; format: functional, cell-based; details: SW1990, 48 h; method in brief: as §3
A549 [12] = assay: Cytotoxicity against human A549 cells assessed as reduction in cell viability measured after 48 hrs in presence of CuCl2 by MTT assay; format: functional, cell-based; details: A549, 48 h
HeLa [13] = assay: Cytotoxicity against human HeLa cells assessed as reduction in cell viability measured after 48 hrs in presence of CuCl2 by MTT assay; format: functional, cell-based
HepG2 [14] = assay: Cytotoxicity against human HepG2 cells assessed as reduction in cell viability measured after 48 hrs in presence of CuCl2 by MTT assay; format: functional, cell-based; details: HepG2, 48 h; method in brief: as §3
MCF7 [15] = assay: Cytotoxicity against human MCF7 cells assessed as reduction in cell viability measured after 48 hrs in presence of CuCl2 by MTT assay; format: functional, cell-based; details: MCF7, 48 h; method in brief: as §3
PANC-1 [16] = assay: Cytotoxicity against human PANC-1 cells assessed as reduction in cell viability measured after 48 hrs in presence of CuCl2 by MTT assay; format: functional, cell-based; details: PANC-1, 48 h; method in brief: as §3
HCT-116 [17] = assay: Cytotoxicity against human HCT-116 cells assessed as reduction in cell viability measured after 48 hrs in presence of CuCl2 by MTT assay; format: functional, cell-based; details: HCT-116, 48 h; method in brief: as §3
PC-3 [18] = assay: Cytotoxicity against human PC-3 cells assessed as reduction in cell viability measured after 48 hrs in presence of CuCl2 by MTT assay; format: functional, cell-based; details: PC-3, 48 h; method in brief: as §3
SW1990 [19] = assay: Cytotoxicity against human SW1990 cells assessed as reduction in cell viability measured after 48 hrs in presence of CuCl2 by MTT assay; format: functional, cell-based; details: SW1990, 48 h; method in brief: as §3
A549 [20] = assay: Cytotoxicity against human A549 cells assessed as reduction in cell viability measured after 48 hrs in presence of FeCl3 by MTT assay; format: functional, cell-based; details: A549, 48 h
HeLa [21] = assay: Cytotoxicity against human HeLa cells assessed as reduction in cell viability measured after 48 hrs in presence of FeCl3 by MTT assay; format: functional, cell-based
HepG2 [22] = assay: Cytotoxicity against human HepG2 cells assessed as reduction in cell viability measured after 48 hrs in presence of FeCl3 by MTT assay; format: functional, cell-based; details: HepG2, 48 h; method in brief: as §3
MCF7 [23] = assay: Cytotoxicity against human MCF7 cells assessed as reduction in cell viability measured after 48 hrs in presence of FeCl3 by MTT assay; format: functional, cell-based; details: MCF7, 48 h; method in brief: as §3
PANC-1 [24] = assay: Cytotoxicity against human PANC-1 cells assessed as reduction in cell viability measured after 48 hrs in presence of FeCl3 by MTT assay; format: functional, cell-based; details: PANC-1, 48 h; method in brief: as §3
HCT-116 [25] = assay: Cytotoxicity against human HCT-116 cells assessed as reduction in cell viability measured after 48 hrs in presence of FeCl3 by MTT assay; format: functional, cell-based; details: HCT-116, 48 h; method in brief: as §3
PC-3 [26] = assay: Cytotoxicity against human PC-3 cells assessed as reduction in cell viability measured after 48 hrs in presence of FeCl3 by MTT assay; format: functional, cell-based; details: PC-3, 48 h; method in brief: as §3
SW1990 [27] = assay: Cytotoxicity against human SW1990 cells assessed as reduction in cell viability measured after 48 hrs in presence of FeCl3 by MTT assay; format: functional, cell-based; details: SW1990, 48 h; method in brief: as §3
[28] = Cytotoxicity against human H6C7 cells assessed as reduction in cell viability measured after 48 hrs by MTT assay; format: cell-based; details: H6C7, 48 h; method in brief: as §3
[29] = Cytotoxicity against human RWPE2 cells assessed as reduction in cell viability measured after 48 hrs by MTT assay; format: cell-based; details: RWPE2, 48 h; method in brief: as §3
SW1990 [30] = assay: Induction of apoptosis in human SW1990 cells at 12 uM measured after 24 hrs by Annexin V-FITC/propidium iodide staining based flow cytometry; format: functional, cell-based
Method in brief: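 SW1990 cells seeded 5 × 10⁵ per well and grown 24 h, then treated 24 h at 8 or 12 µM. Optional 1 h pretreatment with 20 mM NAC or 50 µM carboxyl-PTIO before 12 µM treatment. Cells stained with annexin V-FITC 15 min and PI 5 min at room temperature in the dark, then analysed by flow cytometry. Mean ± SD, n = 3.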

SW1990 [31] = assay: Antitumor activity against human SW1990 cells xenografted in Balb/c nude mouse assessed as tumor size at 20 mg/kg, iv administered every 3 days measured after 21 days (reference value: 1.23 +/- 0.25 cm3); format: functional; details: time 21 day
Method in brief: (§4)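 Male BALB/c nude mice, 3–5 weeks old, given 1 × 10⁷ SW1990 cells subcutaneously; when tumors reached about 65 mm³, randomised to groups of eight. Saline vehicle control, dosing intravenously every three days. Tumor size monitored every two days for three weeks; tumors dissected at sacrifice on day 21, volume = d² × D/2 (d smallest, D largest diameter). Mean ± SD.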

SW1990 [32] = assay: Antitumor activity against human SW1990 cells xenografted in Balb/c nude mouse assessed as tumor growth inhibition at 20 mg/kg, iv administered every 3 days measured after 21 days relative to control; format: functional; details: 504 h, time 21 day, read-out: TGI; method in brief: as §4
[33] = Drug metabolism in human PANC-1 cells assessed as nitric oxide release at 10 uM measured after 8 hrs by Griess assay; format: ADME, cell-based; details: panc-1, 8 h
Method in brief: (§5)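 Cells exposed 8 h to 10 µM compound. Nitrite measured by Griess reagent kit at 540 nm against a NaNO₂ calibration curve. Mean ± SD, n = 3.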

[34] = Drug metabolism in human SW1990 cells assessed as nitric oxide release at 10 uM measured after 8 hrs by Griess assay; format: ADME, cell-based; details: sw1990, 8 h; method in brief: as §5
A549 [35] = assay: Cytotoxicity against human A549 cells assessed as reduction in cell viability at 10 to 20 uM measured after 48 hrs by MTT assay; format: functional, cell-based; details: dose 10-20 µM
HeLa [36] = assay: Cytotoxicity against human HeLa cells assessed as reduction in cell viability at 10 to 20 uM measured after 48 hrs by MTT assay; format: functional, cell-based; details: dose 10-20 µM
HepG2 [37] = assay: Cytotoxicity against human HepG2 cells assessed as reduction in cell viability at 10 to 20 uM measured after 48 hrs by MTT assay; format: functional, cell-based; details: dose 10-20 µM; method in brief: as §2
MCF7 [38] = assay: Cytotoxicity against human MCF7 cells assessed as reduction in cell viability at 10 to 20 uM measured after 48 hrs by MTT assay; format: functional, cell-based; details: dose 10-20 µM; method in brief: as §2
PANC-1 [39] = assay: Cytotoxicity against human PANC-1 cells assessed as reduction in cell viability at 10 uM measured after 48 hrs by MTT assay; format: functional, cell-based; method in brief: as §2
[40] = Drug metabolism in human SW1990 cells assessed as nitric oxide release at 12 uM measured after 24 hrs by DAF-FM DA probe based flow cytometry; format: ADME, cell-based; details: sw1990, 24 h
Method in brief: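 SW1990 cells at 80% confluence loaded with 5 µM DAF-FM DA for 20 min at 37 °C, rinsed, then incubated with compound. Optional 1 h pretreatment with 50 µM carboxyl-PTIO before 12 µM treatment. Fluorescence read by flow cytometry (ex 495 / em 515 nm). Mean ± SD, n = 3.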

SW1990 [41] = assay: Cytotoxicity against human SW1990 cells assessed as reduction in cell viability at 10 to 20 uM measured after 48 hrs by MTT assay; format: functional, cell-based; details: dose 10-20 µM; method in brief: as §2

SMILES | Activity [1] | Activity [2] | Activity (PANC-1 [3]) | IC50 (A549 [4]) | IC50 (HeLa [5]) | IC50 (HepG2 [6]) | IC50 (MCF7 [7]) | IC50 (PANC-1 [8]) | IC50 (HCT-116 [9]) | IC50 (PC-3 [10]) | IC50 (SW1990 [11]) | IC50 (A549 [12]) | IC50 (HeLa [13]) | IC50 (HepG2 [14]) | IC50 (MCF7 [15]) | IC50 (PANC-1 [16]) | IC50 (HCT-116 [17]) | IC50 (PC-3 [18]) | IC50 (SW1990 [19]) | IC50 (A549 [20]) | further results
Oc1cccc2cccnc12 [OXYQUINOLINE] | Dose-dependent effect | Dose-dependent effect | 48% | 31.2 µM | > 50 µM | > 50 µM | > 50 µM | 24.5 µM | 21.1 µM | 32 µM | 32.1 µM | 6.58 µM | 35.6 µM | 32.1 µM | 21.1 µM | 7.43 µM | 7.25 µM | 14.4 µM | 10.2 µM | 32.6 µM | IC50 (HeLa [21]): > 50 µM; IC50 (HepG2 [22]): > 50 µM; IC50 (MCF7 [23]): > 50 µM; IC50 (PANC-1 [24]): 30.4 µM; IC50 (HCT-116 [25]): 26.3 µM; IC50 (PC-3 [26]): > 50 µM; IC50 (SW1990 [27]): > 50 µM; IC50 [28]: 20.1 µM; IC50 [29]: 25.6 µM; Activity (SW1990 [30]): Active; Activity (SW1990 [31]): 0.68 cm3; inhibition in vivo at 20 mg/kg (SW1990 [32]): 44.7%
O=C(NCCCOc1no[n+]([O-])c1S(=O)(=O)c1ccccc1)c1ccc2cccc(O)c2n1 | Dose-dependent effect | Dose-dependent effect | 75.2% | 13.8 µM | 28.7 µM | 17.9 µM | 13.4 µM | 7.54 µM | 14.6 µM | 11.7 µM | 9.24 µM | 4.68 µM | 9.56 µM | 6.32 µM | 3.23 µM | 0.86 µM | 5.2 µM | 5.63 µM | 1.47 µM | 17.9 µM | Drug metabolism [33]: Metabolite_Detected; Drug metabolism [34]: Metabolite_Detected; Activity (A549 [35]): Active; Activity (HeLa [36]): Active; Activity (HepG2 [37]): Active; Activity (MCF7 [38]): Active; Activity (PANC-1 [39]): Active; IC50 (HeLa [21]): 33.2 µM; IC50 (HepG2 [22]): 22.4 µM; IC50 (MCF7 [23]): 18.2 µM; IC50 (PANC-1 [24]): 13.9 µM; IC50 (HCT-116 [25]): 20.1 µM; IC50 (PC-3 [26]): 17.1 µM; IC50 (SW1990 [27]): 12.1 µM; IC50 [28]: 9.05 µM; IC50 [29]: 8.77 µM
O=C(NCCCOc1nonc1S(=O)(=O)c1ccccc1)c1ccc2cccc(OCc3ccc(B(O)O)cc3)c2n1 | – | – | – | – | – | – | – | – | – | – | – | – | – | – | – | – | – | – | – | – | Drug metabolism [40]: Metabolite_Notdetected; Activity (SW1990 [41]): inactive; Activity (SW1990 [30]): Active
